Data on four compounds can be found in ChEMBL document CHEMBL1154352, “Toll-like receptor 7 selective synthetic oligoribonucleotide agonists: synthesis and structure-activity relationship studies” (J Med Chem, 2009).

The species named for one assay is Homo sapiens. Nature of the assay: Ratio of human TLR7 activity to human TLR8 activity. In short, it runs like this: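 TLR7/TLR8 ratio computed from fold NF-κB (SEAP reporter) activation in HEK293 cells stably expressing human TLR7 versus TLR8, compounds at 50 μg/mL, 18 h exposure; representative of three independent experiments.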
For assay [1], the target named is T1, Toll-like receptor 7 (Homo sapiens) (UniProt Q9NYK1).
T1 sequence (whole entry): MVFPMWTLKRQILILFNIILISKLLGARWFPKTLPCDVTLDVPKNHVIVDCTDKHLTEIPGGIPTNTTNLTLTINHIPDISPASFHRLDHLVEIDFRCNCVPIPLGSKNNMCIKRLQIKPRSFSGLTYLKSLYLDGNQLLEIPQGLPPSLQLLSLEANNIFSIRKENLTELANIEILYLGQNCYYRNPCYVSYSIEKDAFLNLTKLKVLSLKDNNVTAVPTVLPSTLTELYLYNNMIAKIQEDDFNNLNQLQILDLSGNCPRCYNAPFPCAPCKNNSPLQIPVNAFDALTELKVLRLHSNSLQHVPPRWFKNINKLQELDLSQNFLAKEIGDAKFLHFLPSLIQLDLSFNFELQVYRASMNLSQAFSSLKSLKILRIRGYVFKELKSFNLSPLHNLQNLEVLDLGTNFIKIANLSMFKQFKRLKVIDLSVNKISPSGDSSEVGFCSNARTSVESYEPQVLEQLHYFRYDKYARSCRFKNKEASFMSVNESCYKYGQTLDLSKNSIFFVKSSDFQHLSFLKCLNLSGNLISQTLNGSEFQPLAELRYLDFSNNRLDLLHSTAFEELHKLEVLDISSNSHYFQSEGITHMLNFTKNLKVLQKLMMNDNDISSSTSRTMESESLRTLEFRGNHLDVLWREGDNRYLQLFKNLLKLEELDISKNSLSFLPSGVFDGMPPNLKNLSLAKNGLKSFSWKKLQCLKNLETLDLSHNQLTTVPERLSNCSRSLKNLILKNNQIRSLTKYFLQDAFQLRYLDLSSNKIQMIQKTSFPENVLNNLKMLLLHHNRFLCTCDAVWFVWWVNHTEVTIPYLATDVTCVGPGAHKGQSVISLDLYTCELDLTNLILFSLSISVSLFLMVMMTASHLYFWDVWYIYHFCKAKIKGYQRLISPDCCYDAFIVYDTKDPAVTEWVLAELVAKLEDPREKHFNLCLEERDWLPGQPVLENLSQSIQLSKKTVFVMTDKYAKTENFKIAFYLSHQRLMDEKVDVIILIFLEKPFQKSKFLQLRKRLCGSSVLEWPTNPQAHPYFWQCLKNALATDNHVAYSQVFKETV
The experiment in a line: Activation of human TLR7 expressed in HEK293XL assessed as fold induction of NF-kappaB activity at 50 ug/ml after 18 hrs by reporter gene assay relative to control. The method, boiled down: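 HEK293 cells stably expressing human TLR7 or TLR8, transiently transfected with SEAP reporter plasmid; medium replaced, SIMRA compounds added, 18 h incubation. Supernatant SEAP measured by QuantiBlue; expressed as fold increase in NF-κB activity over PBS control. Tabulated data at 50 μg/mL, representative of three independent experiments.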
(In general: A reporter such as luciferase makes a cellular process visible.)

On to `Nc1ccn([C@@H]2O[C@H](COP(=O)(S)O[C@H]3[C@@H](O)[C@H](n4ccc(N)nc4=O)O[C@@H]3COP(=O)(S)O[C@H]3[C@@H](O)[C@H](n4cnc5c(N)ncnc54)O[C@@H]3COP(=O)(S)O[C@H]3[C@@H](O)[C@H](n4ccc5c(=O)[nH]c(N)nc54)O[C@@H]3COP(=O)(S)O[C@H]3[C@@H](O)[C@H](n4ccc(=O)[nH]c4=O)O[C@@H]3COP(=O)(S)O[C@H]3[C@@H](O)[C@H](n4ccc(=O)[nH]c4=O)O[C@@H]3COP(=O)(S)O[C@H]3[C@@H](O)[C@H](n4ccc(N)nc4=O)O[C@@H]3COP(=O)(S)O[C@H]3[C@@H](O)[C@H](n4cnc5c(N)ncnc54)O[C@@H]3CO)[C@@H](OP(=O)(S)OC[C@H]3O[C@@H](n4ccc(=O)[nH]c4=O)[C@H](O)[C@@H]3OP(=O)(S)OC[C@H]3O[C@@H](n4ccc5c(=O)[nH]c(N)nc54)[C@H](O)[C@@H]3OP(=O)(S)OC[C@H]3O[C@@H](n4ccc(=O)[nH]c4=O)[C@H](O)[C@@H]3OP(=O)(S)OCC(O)COP(=O)(S)O[C@H]3[C@@H](O)[C@H](n4ccc(=O)[nH]c4=O)O[C@@H]3COP(=O)(S)O[C@H]3[C@@H](O)[C@H](n4ccc5c(=O)[nH]c(N)nc54)O[C@@H]3COP(=O)(S)O[C@H]3[C@@H](O)[C@H](n4ccc(=O)[nH]c4=O)O[C@@H]3COP(=O)(S)O[C@H]3[C@@H](O)[C@H](n4ccc(N)nc4=O)O[C@@H]3COP(=O)(S)O[C@H]3[C@@H](O)[C@H](n4ccc(N)nc4=O)O[C@@H]3COP(=O)(S)O[C@H]3[C@@H](O)[C@H](n4cnc5c(N)ncnc54)O[C@@H]3COP(=O)(S)O[C@H]3[C@@H](O)[C@H](n4ccc5c(=O)[nH]c(N)nc54)O[C@@H]3COP(=O)(S)O[C@H]3[C@@H](O)[C@H](n4ccc(=O)[nH]c4=O)O[C@@H]3COP(=O)(S)O[C@H]3[C@@H](O)[C@H](n4ccc(=O)[nH]c4=O)O[C@@H]3COP(=O)(S)O[C@H]3[C@@H](O)[C@H](n4ccc(N)nc4=O)O[C@@H]3COP(=O)(S)O[C@H]3[C@@H](O)[C@H](n4cnc5c(N)ncnc54)O[C@@H]3CO)[C@H]2O)c(=O)n1` (stereo partly drawn), for which, in the assay listed under Homo sapiens, the Ratio was determined as 8.7. Besides, the fold change (FC) in assay [1] turned out to be 6.1.
On the same counts, the results for `Nc1ccn([C@@H]2O[C@H](COP(=O)(S)O[C@H]3[C@@H](O)[C@H](n4cnc5c(N)ncnc54)O[C@@H]3COP(=O)(S)O[C@H]3[C@@H](O)[C@H](n4ccc5c(=O)[nH]c(N)nc54)O[C@@H]3COP(=O)(S)O[C@H]3[C@@H](O)[C@H](n4ccc(=O)[nH]c4=O)O[C@@H]3COP(=O)(S)O[C@H]3[C@@H](O)[C@H](n4ccc(=O)[nH]c4=O)O[C@@H]3COP(=O)(S)O[C@H]3[C@@H](O)[C@H](n4cnc5c(N)ncnc54)O[C@@H]3COP(=O)(S)O[C@H]3[C@@H](O)[C@H](n4cnc5c(N)ncnc54)O[C@@H]3CO)[C@@H](OP(=O)(S)OC[C@H]3O[C@@H](n4ccc5c(=O)[nH]c(N)nc54)[C@H](O)[C@@H]3OP(=O)(S)OC[C@H]3O[C@@H](n4ccc(N)nc4=O)[C@H](O)[C@@H]3OP(=O)(S)OC[C@H]3O[C@@H](n4ccc(=O)[nH]c4=O)[C@H](O)[C@@H]3OP(=O)(S)OC[C@H]3O[C@@H](n4ccc5c(=O)[nH]c(N)nc54)[C@H](O)[C@@H]3OP(=O)(S)OCC(O)COP(=O)(S)O[C@H]3[C@@H](O)[C@H](n4ccc5c(=O)[nH]c(N)nc54)O[C@@H]3COP(=O)(S)O[C@H]3[C@@H](O)[C@H](n4ccc(=O)[nH]c4=O)O[C@@H]3COP(=O)(S)O[C@H]3[C@@H](O)[C@H](n4ccc(N)nc4=O)O[C@@H]3COP(=O)(S)O[C@H]3[C@@H](O)[C@H](n4ccc5c(=O)[nH]c(N)nc54)O[C@@H]3COP(=O)(S)O[C@H]3[C@@H](O)[C@H](n4ccc(N)nc4=O)O[C@@H]3COP(=O)(S)O[C@H]3[C@@H](O)[C@H](n4cnc5c(N)ncnc54)O[C@@H]3COP(=O)(S)O[C@H]3[C@@H](O)[C@H](n4ccc5c(=O)[nH]c(N)nc54)O[C@@H]3COP(=O)(S)O[C@H]3[C@@H](O)[C@H](n4ccc(=O)[nH]c4=O)O[C@@H]3COP(=O)(S)O[C@H]3[C@@H](O)[C@H](n4ccc(=O)[nH]c4=O)O[C@@H]3COP(=O)(S)O[C@H]3[C@@H](O)[C@H](n4cnc5c(N)ncnc54)O[C@@H]3COP(=O)(S)O[C@H]3[C@@H](O)[C@H](n4cnc5c(N)ncnc54)O[C@@H]3CO)[C@H]2O)c(=O)n1` (stereo partly drawn) are 114 and 22.9.
On the same counts, the results for `Nc1ccn([C@@H]2O[C@H](CO)[C@@H](OP(=O)(S)OC[C@H]3O[C@@H](n4ccc(=O)[nH]c4=O)[C@H](O)[C@@H]3OP(=O)(S)OC[C@H]3O[C@@H](n4ccc5c(=O)[nH]c(N)nc54)[C@H](O)[C@@H]3OP(=O)(S)OC[C@H]3O[C@@H](n4cnc5c(N)ncnc54)[C@H](O)[C@@H]3OP(=O)(S)OC[C@H]3O[C@@H](n4ccc(N)nc4=O)[C@H](O)[C@@H]3OP(=O)(S)OC[C@H]3O[C@@H](n4ccc5c(=O)[nH]c(N)nc54)[C@H](O)[C@@H]3OP(=O)(S)OC[C@H]3O[C@@H](n4cnc5c(N)ncnc54)[C@H](O)[C@@H]3OP(=O)(S)OC[C@H]3O[C@@H](n4ccc5c(=O)[nH]c(N)nc54)[C@H](O)[C@@H]3OP(=O)(S)OC[C@H]3O[C@@H](n4ccc(N)nc4=O)[C@H](O)[C@@H]3OP(=O)(S)OC[C@H]3O[C@@H](n4ccc(=O)[nH]c4=O)[C@H](O)[C@@H]3OP(=O)(S)OC[C@H]3O[C@@H](n4ccc(=O)[nH]c4=O)[C@H](O)[C@@H]3OP(=O)(S)OCC(O)COP(=O)(S)O[C@H]3[C@@H](O)[C@H](n4ccc(=O)[nH]c4=O)O[C@@H]3COP(=O)(S)O[C@H]3[C@@H](O)[C@H](n4ccc(=O)[nH]c4=O)O[C@@H]3COP(=O)(S)O[C@H]3[C@@H](O)[C@H](n4ccc(N)nc4=O)O[C@@H]3COP(=O)(S)O[C@H]3[C@@H](O)[C@H](n4ccc5c(=O)[nH]c(N)nc54)O[C@@H]3COP(=O)(S)O[C@H]3[C@@H](O)[C@H](n4cnc5c(N)ncnc54)O[C@@H]3COP(=O)(S)O[C@H]3[C@@H](O)[C@H](n4ccc5c(=O)[nH]c(N)nc54)O[C@@H]3COP(=O)(S)O[C@H]3[C@@H](O)[C@H](n4ccc(N)nc4=O)O[C@@H]3COP(=O)(S)O[C@H]3[C@@H](O)[C@H](n4cnc5c(N)ncnc54)O[C@@H]3COP(=O)(S)O[C@H]3[C@@H](O)[C@H](n4ccc5c(=O)[nH]c(N)nc54)O[C@@H]3COP(=O)(S)O[C@H]3[C@@H](O)[C@H](n4ccc(=O)[nH]c4=O)O[C@@H]3COP(=O)(S)O[C@H]3[C@@H](O)[C@H](n4ccc(N)nc4=O)O[C@@H]3CO)[C@H]2O)c(=O)n1` (stereo partly drawn) are 50 and 30.
On the same counts, the results for `Nc1ccn([C@@H]2O[C@H](COP(=O)(S)O[C@H]3[C@@H](O)[C@H](n4cnc5c(N)ncnc54)O[C@@H]3CO)[C@@H](OP(=O)(S)OC[C@H]3O[C@@H](n4ccc(=O)[nH]c4=O)[C@H](O)[C@@H]3OP(=O)(S)OC[C@H]3O[C@@H](n4ccc(=O)[nH]c4=O)[C@H](O)[C@@H]3OP(=O)(S)OC[C@H]3O[C@@H](n4ccc5c(=O)[nH]c(N)nc54)[C@H](O)[C@@H]3OP(=O)(S)OC[C@H]3O[C@@H](n4cnc5c(N)ncnc54)[C@H](O)[C@@H]3OP(=O)(S)OC[C@H]3O[C@@H](n4ccc(N)nc4=O)[C@H](O)[C@@H]3OP(=O)(S)OC[C@H]3O[C@@H](n4ccc(=O)[nH]c4=O)[C@H](O)[C@@H]3OP(=O)(S)OC[C@H]3O[C@@H](n4ccc(=O)[nH]c4=O)[C@H](O)[C@@H]3OP(=O)(S)OC[C@H]3O[C@@H](n4ccc5c(=O)[nH]c(N)nc54)[C@H](O)[C@@H]3OP(=O)(S)OC[C@H]3O[C@@H](n4cnc5c(N)ncnc54)[C@H](O)[C@@H]3OP(=O)(S)OCC(O)COP(=O)(S)O[C@H]3[C@@H](O)[C@H](n4cnc5c(N)ncnc54)O[C@@H]3COP(=O)(S)O[C@H]3[C@@H](O)[C@H](n4ccc5c(=O)[nH]c(N)nc54)O[C@@H]3COP(=O)(S)O[C@H]3[C@@H](O)[C@H](n4ccc(=O)[nH]c4=O)O[C@@H]3COP(=O)(S)O[C@H]3[C@@H](O)[C@H](n4ccc(=O)[nH]c4=O)O[C@@H]3COP(=O)(S)O[C@H]3[C@@H](O)[C@H](n4ccc(N)nc4=O)O[C@@H]3COP(=O)(S)O[C@H]3[C@@H](O)[C@H](n4cnc5c(N)ncnc54)O[C@@H]3COP(=O)(S)O[C@H]3[C@@H](O)[C@H](n4ccc5c(=O)[nH]c(N)nc54)O[C@@H]3COP(=O)(S)O[C@H]3[C@@H](O)[C@H](n4ccc(=O)[nH]c4=O)O[C@@H]3COP(=O)(S)O[C@H]3[C@@H](O)[C@H](n4ccc(=O)[nH]c4=O)O[C@@H]3COP(=O)(S)O[C@H]3[C@@H](O)[C@H](n4ccc(N)nc4=O)O[C@@H]3COP(=O)(S)O[C@H]3[C@@H](O)[C@H](n4cnc5c(N)ncnc54)O[C@@H]3CO)[C@H]2O)c(=O)n1` (stereo partly drawn) are 6.5 and 9.1.
